{"data": "Assay results gathered from unrelated publications", "target": "Serine/threonine-protein kinase TAO2 (TAOK2, Homo sapiens, UniProt Q9UL54)", "Sequence (Q9UL54 1-1235, as in one of the studies)": "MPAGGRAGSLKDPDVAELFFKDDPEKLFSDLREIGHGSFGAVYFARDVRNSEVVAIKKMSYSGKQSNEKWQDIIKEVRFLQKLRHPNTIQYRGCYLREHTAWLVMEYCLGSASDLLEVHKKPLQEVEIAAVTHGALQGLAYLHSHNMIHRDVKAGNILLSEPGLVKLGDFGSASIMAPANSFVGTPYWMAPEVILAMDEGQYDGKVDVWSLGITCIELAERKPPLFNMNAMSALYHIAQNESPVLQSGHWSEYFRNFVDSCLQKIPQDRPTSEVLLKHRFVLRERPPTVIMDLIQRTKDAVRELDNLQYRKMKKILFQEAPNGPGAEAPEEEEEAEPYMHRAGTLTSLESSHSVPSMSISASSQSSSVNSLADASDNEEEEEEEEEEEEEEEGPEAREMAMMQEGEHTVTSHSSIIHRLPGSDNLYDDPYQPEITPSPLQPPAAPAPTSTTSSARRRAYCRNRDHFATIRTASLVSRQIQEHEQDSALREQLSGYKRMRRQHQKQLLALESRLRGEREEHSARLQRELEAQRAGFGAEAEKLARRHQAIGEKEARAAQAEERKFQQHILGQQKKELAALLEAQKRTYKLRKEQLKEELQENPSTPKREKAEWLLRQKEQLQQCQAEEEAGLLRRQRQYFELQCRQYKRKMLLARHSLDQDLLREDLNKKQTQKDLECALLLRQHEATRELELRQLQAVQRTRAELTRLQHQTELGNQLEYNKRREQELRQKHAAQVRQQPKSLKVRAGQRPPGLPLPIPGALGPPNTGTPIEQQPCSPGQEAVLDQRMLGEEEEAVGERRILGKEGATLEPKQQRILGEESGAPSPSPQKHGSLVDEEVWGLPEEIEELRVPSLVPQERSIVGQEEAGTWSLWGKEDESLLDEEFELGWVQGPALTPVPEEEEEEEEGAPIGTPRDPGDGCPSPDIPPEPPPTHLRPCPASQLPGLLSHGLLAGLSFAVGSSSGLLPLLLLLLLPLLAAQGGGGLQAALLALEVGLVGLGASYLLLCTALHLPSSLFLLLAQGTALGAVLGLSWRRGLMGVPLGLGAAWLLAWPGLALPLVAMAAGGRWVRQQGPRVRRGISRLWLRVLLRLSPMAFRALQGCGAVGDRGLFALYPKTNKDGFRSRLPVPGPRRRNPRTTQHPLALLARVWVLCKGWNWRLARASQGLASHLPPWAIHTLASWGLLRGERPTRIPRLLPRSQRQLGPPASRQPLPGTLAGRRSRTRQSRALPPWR", "note": "Protocols differ between the studies behind these lines."}
{"Compound": "COc1cnc(Nc2cccc(S(N)(=O)=O)c2)nc1N1CCN(c2ccccc2)CC1", "test": "binding, competition with immobilised ligand", "setting": "1 µM", "remaining binding": "86%"}
{"Compound": "O=C(c1ccc(Nc2ncc(Cl)c(-c3ccc(Cl)s3)n2)cc1)N1CCC(N2CCCC2)CC1", "test": "binding, competition with immobilised ligand", "setting": "1 µM", "remaining binding": "65%"}
{"Compound": "O=S(=O)(NC1CCC(c2cc(F)ccc2F)(S(=O)(=O)c2ccc(Cl)cc2)CC1)C(F)(F)F (stereo not shown)", "test": "cell-free assay, competition with immobilised ligand", "setting": "1 µM", "remaining binding": "100%"}
{"Compound": "c1cnn2ncc(-c3ccnc(N4CCC45COC5)n3)c2c1", "test": "binding", "setting": "1 µM", "remaining binding": "71%"}
{"Compound": "Cn1nc(C(=O)NCc2ccc(C(=O)O)cc2)cc1-c1ccc2[nH]ccc2c1", "test": "cell-free assay, competition with immobilised ligand", "setting": "0.1 µM", "remaining binding": "82%"}
{"Compound": "Nc1ncc2c(n1)-c1c([nH]c3ccc(C#CC4CC4)cc13)CCCC2", "test": "binding, competition with immobilised ligand", "setting": "1 µM", "remaining binding": "90%"}
{"Compound": "CCN1CCN(Cc2ccc(C(=O)Nc3ccc(C)c(Oc4ccc5c(c4)CC(=O)N5)c3)cc2C(F)(F)F)CC1", "test": "binding, competition with immobilised ligand", "setting": "1 µM", "remaining binding": "100%"}
{"Compound": "CNCc1ccccc1-c1csc([C@H](C)Nc2nc(C)nc3cc(OC)c(OC)cc23)c1", "test": "cell-free assay, competition with immobilised ligand", "setting": "1 µM", "remaining binding": "90%"}
{"Compound": "Cc1cnc(Nc2ccc(C(=O)N3CCC(N4CCCC4)CC3)cc2)nc1-c1cc2ccccc2s1", "test": "binding, competition with immobilised ligand", "setting": "1 µM", "remaining binding": "29%"}
{"Compound": "O=C(NCC1CCOCC1)c1n[nH]cc1NC(=O)c1c(F)cccc1F", "test": "binding, competition with immobilised ligand", "setting": "1 µM", "remaining binding": "100%"}
{"Compound": "CN(C)c1ncc(F)c(-c2cnn3ncccc23)n1", "test": "binding", "setting": "1 µM", "remaining binding": "79%"}
{"Compound": "Cc1nc(Cc2cccc(C(F)(F)F)c2)sc1-c1ccc(C(N)=O)nc1", "test": "cell-free assay, competition with immobilised ligand", "setting": "1 µM", "remaining binding": "86%"}
{"Compound": "COc1ccnn2ncc(-c3ccnc(N(C)C)n3)c12", "test": "binding", "setting": "1 µM", "remaining binding": "85%"}
{"Compound": "CCCCN(CCCC)C(=O)CN1C[C@H](c2cc(OC)c3c(c2)OCO3)[C@@H](C(=O)O)[C@@H]1CC(C)(C)CCC", "test": "cell-free assay, competition with immobilised ligand", "setting": "1 µM", "remaining binding": "71.1%"}
{"Compound": "O=C(NCCCN1CCOCC1)c1ccc(Nc2ncc(Cl)c(-c3ccc(Cl)s3)n2)cc1", "test": "binding, competition with immobilised ligand", "setting": "1 µM", "remaining binding": "69%"}
{"Compound": "N[C@H]1CCN(c2nccc(-c3cnn4ncccc34)n2)C1", "test": "binding", "setting": "1 µM", "remaining binding": "52%"}
{"Compound": "COc1cnc(Nc2cccc(S(N)(=O)=O)c2)nc1N1CCN(c2ccccc2)C(=O)C1", "test": "binding, competition with immobilised ligand", "setting": "1 µM", "remaining binding": "95%"}
{"Compound": "O=C(O)[C@H]1[C@H](Cn2nnc3ccccc3c2=O)CC[C@@H]1C(=O)c1ccc(OCCC2CCOCC2)cc1", "test": "cell-free assay, competition with immobilised ligand", "setting": "1 µM", "remaining binding": "100%"}
{"Compound": "CN(C)c1nccc(-c2cnc3ncccn23)n1", "test": "binding", "setting": "1 µM", "remaining binding": "76%"}
{"Compound": "CN(C)C(=O)Cn1cc(-c2nc([C@@](C)(c3ccc(-c4cnc(N)nc4)cc3)C3CC3)no2)cn1", "test": "cell-free assay, competition with immobilised ligand", "setting": "1 µM", "remaining binding": "81%"}
{"Compound": "Cc1cnn2ncc(-c3ccnc(N(C)C)n3)c2c1", "test": "binding", "setting": "1 µM", "remaining binding": "94%"}
{"Compound": "C=CC(=O)N1CCC(C(=O)NCC(=O)N2CCN(c3nc(-c4cnc(N)nc4C(F)F)nc(N4CCOCC4)n3)CC2)CC1", "test": "binding, competition with immobilised ligand", "setting": "1 µM", "remaining binding": "72%"}
